Results from different studies.
Protocols differ between the studies behind these lines.
Target: Maternal embryonic leucine zipper kinase (MELK, Homo sapiens, UniProt Q14680)

| SMILES | read-out | mode | method | cell line | tested at | quantity | result |
| --- | --- | --- | --- | --- | --- | --- | --- |
| N#Cc1ccc(Nc2ccc3[nH]c(=O)[nH]c3c2)c(Cl)c1 | cell-free assay | – | competition with immobilised ligand | – | 1 µM | remaining binding | 95% |
| Nc1nc(Nc2ccccc2)sc1C(=O)c1c(F)cccc1F | enzyme activity | inhibitor | – | – | 10 µM | remaining activity | 47% |
| CCN1CCN(Cc2ccc(NC(=O)c3ccc(C)c(/C=C/c4cnc5[nH]ccc5c4OC)c3)cc2C(F)(F)F)CC1 | target engagement in cells | inhibitor | chemoproteomics | A-375 | 50 nM | inhibition | -10.4% |
| C#Cc1cccc(Nc2ncnc3cc(OCCOC)c(OCCOC)cc23)c1 | cell-free assay | – | – | – | 0.5 µM | remaining signal | 88.6% |
| C[C@@H](c1cccc(C#N)c1)n1cc(Cl)cc(C(N)=O)c1=N | cell-free assay | – | competition with immobilised ligand | – | 1 µM | remaining binding | 78% |
| FC(F)(F)Oc1cccc(-c2cnc3ccc(-c4ccncc4)nn23)c1 | enzyme activity | inhibitor | radiometric | – | 1 µM | activity vs control | 84% |
| Cc1noc([C@H]2C[C@@H](c3ccc(C(F)(F)F)cc3)CN(C(=O)N3CCS(=O)(=O)C3)C2)n1 | cell-free assay | – | competition with immobilised ligand | – | 1 µM | remaining binding | 100% |
| CC(C)(C)c1nc2c(s1)c1nc(N)ncc1c1ccc(NS(=O)(=O)c3c(F)cccc3F)c(F)c12 | enzyme activity | inhibitor | radiometric | – | 1 µM | remaining activity | 41% |
| CC(=O)Nc1c(C(C)=O)c(=O)n(C)c2nc(-c3ccc(Cl)cc3Cl)c(-c3ccc(Cl)cc3)cc12 | cell-free assay | – | competition with immobilised ligand | – | 1 µM | remaining binding | 100% |
| CCCS(=O)(=O)Nc1ccc(F)c(C(=O)c2c[nH]c3ncc(-c4ccc(Cl)cc4)cc23)c1F | enzyme activity | inhibitor | – | – | 1 µM | inhibition | < 10% |
| CC(C)(C)c1nc2c3cc[nH]c(=O)c3c3cc(F)ccc3c2[nH]1 | cell-free assay | – | – | – | 0.5 µM | remaining signal | 5.23% |
| CN(C)C(=O)Cn1cc(-c2nc([C@@](C)(c3ccc(-c4cnc(N)nc4)cc3)C3CC3)no2)cn1 | cell-free assay | – | competition with immobilised ligand | – | 1 µM | remaining binding | 87% |
| O=C1NC(=O)c2cc(Nc3ccc(F)cc3)c(Nc3ccc(F)cc3)cc21 | cell-free assay | – | – | – | 0.5 µM | remaining signal | 92% |
| Nc1ncnc2occ(-c3ccc(NC(=O)Nc4cc(C(F)(F)F)ccc4F)cc3)c12 | cell-free assay | inhibitor | – | – | 20 µM | remaining signal | 8.1% |
| COc1cc(Nc2cnc(C#N)c(O[C@H](C)CN(C)C)n2)ncc1-c1cnn(C)c1 | enzyme activity | inhibitor | radiometric | – | 10 µM | remaining activity | 62% |
| CN(C)CC#Cc1ccc(OCCCc2sc(N3CCc4cccc(C(=O)Nc5nc6ccccc6s5)c4C3)nc2C(=O)O)c(F)c1 | cell-free assay | – | competition with immobilised ligand | – | 1 µM | remaining binding | 78% |

| SMILES | read-out | mode | method | cell line | tested at | quantity | result |
| --- | --- | --- | --- | --- | --- | --- | --- |
| FC(F)c1nc2ccccc2n1-c1nc(N2CCOCC2)nc(N2CCOCC2)n1 | enzyme activity | inhibitor | – | – | 10 µM | remaining activity | 91% |
| CCN(CC)CCNC(=O)c1c(C)[nH]c(/C=C2\C(=O)Nc3ccc(F)cc32)c1C | enzyme activity | inhibitor | – | – | 10 µM | inhibition | 99% |
| CC(C)(O)[C@H]1CC[C@H](Nc2ccc3ncc(-c4cccc(C(F)(F)F)c4)n3n2)CC1 | enzyme activity | inhibitor | – | – | 1 µM | remaining activity | 86.3% |
| Cc1sc(C(=O)NC2COC2)cc1-n1cc(NC(=O)Nc2c(F)cccc2Cl)cn1 | enzyme activity | inhibitor | – | – | 10 µM | remaining activity | 103% |
| Clc1ccc(Nc2nnc(Cc3ccncc3)c3ccccc23)cc1 | cell-free assay | – | – | – | 0.5 µM | remaining signal | 83.7% |
| Cc1ccc(C(=O)Nc2ccc(CN3CCN(C)CC3)c(C(F)(F)F)c2)cc1C#Cc1cnc2cccnn12 | enzyme activity | inhibitor | – | – | 23.5 nM | remaining activity | 61% |
| C[C@@]1(Cc2ccc(C#N)cc2)C(=O)N(c2cc(Cl)cc(Cl)c2)c2ncc(C(=O)NC3(c4nc(C5CCC5)no4)CC3)n21 | cell-free assay | – | competition with immobilised ligand | – | 1 µM | remaining binding | 89% |
| COc1cc2ncnc(Nc3ccc(Oc4ccccc4)c(C)c3C)c2cc1OC | enzyme activity | inhibitor | – | – | 1 µM | inhibition | 10% |
| O=C(Nc1cnn(-c2csc(C(=O)NC3COC3)c2)c1)Nc1ccccc1Cl | enzyme activity | inhibitor | – | – | 5 µM | remaining activity | 48.7% |
| CNC(=O)c1cc(Oc2ccc(NC(=O)Nc3ccc(Cl)c(C(F)(F)F)c3)cc2)ccn1 | enzyme activity | inhibitor | – | – | 0.3 µM | inhibition | 4% |
| COc1cc(/C=C/C(=O)CC(=O)/C=C/c2ccc(O)c(OC)c2)ccc1O | enzyme activity | inhibitor | – | – | 1 µM | activity vs control | 74% |
| Cc1ccc(Nc2nccc(N(C)c3ccc4c(C)n(C)nc4c3)n2)cc1S(N)(=O)=O | enzyme activity | inhibitor | – | – | 0.3 µM | inhibition | 7% |
| CC(C)(C)C(=O)c1sc(NC2CCCCC2)nc1N | enzyme activity | inhibitor | – | – | 10 µM | remaining activity | 89% |
| CN(c1ncccc1CNc1nc(Nc2ccc3c(c2)CC(=O)N3)ncc1C(F)(F)F)S(C)(=O)=O | enzyme activity | inhibitor | – | – | 1 µM | inhibition | 90.4% |
| CO[C@@H](C)c1c(Nc2ccc([C@@H](N(C)C(=O)C3CCS(=O)(=O)CC3)C(F)(F)F)cc2)cnc2cc(Cl)nn12 | cell-free assay | – | competition with immobilised ligand | – | 1 µM | remaining binding | 52% |
| COc1ccc(COc2ccc(Cc3cnc(N)nc3N)cc2OC)cc1 | cell-free assay | – | – | – | 0.5 µM | remaining signal | 102% |
